Results from ChEMBL document CHEMBL4689842, “EUbOPEN Chemogenomics Library wave 1” (2021).

System: U2OS
Experiment: Multiplex assay against U2OS
Type: toxicity, cell-based
Settings: human
Summary of the method: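 Hoechst33342, BioTracker Green Microtubule Cytoskeleton Dye, MitoTracker Red and Annexin V Alexa Fluor 680 were added to live cells at seeding, and imaging on a CQ1 microscope at 37°C and 5% CO2 followed compound addition. Gating by CellPathfinder machine learning separated cells into Hoechst high-intensity objects or normal cells, then normal cells into healthy, pyknosed or fragmented nuclei, then pyknosed cells into mitotic or apoptotic. Per cents of healthy-nucleus cells are reported for the tubulin, mitochondrial-mass and membrane-permeability phenotypes.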

[1] = 12 h, 1 µM, compound concentration 1 uM, replicate 1
[2] = 12 h, 1 µM, compound concentration 1 uM, replicate 2
[3] = 12 h, 10 µM, compound concentration 10 uM, replicate 1
[4] = 12 h, 10 µM, compound concentration 10 uM, replicate 2
[5] = 24 h, 1 µM, compound concentration 1 uM, replicate 1
[6] = 24 h, 1 µM, compound concentration 1 uM, replicate 2
[7] = 24 h, 10 µM, compound concentration 10 uM, replicate 1
[8] = 24 h, 10 µM, compound concentration 10 uM, replicate 2
[9] = 48 h, 1 µM, compound concentration 1 uM, replicate 1
[10] = 48 h, 1 µM, compound concentration 1 uM, replicate 2
[11] = 48 h, 10 µM, compound concentration 10 uM, replicate 1
[12] = 48 h, 10 µM, compound concentration 10 uM, replicate 2

## COc1cc2ncnc(Nc3ccc(F)c(Cl)c3)c2cc1NC(=O)/C=C/CN1CCCCC1 [DACOMITINIB ANHYDROUS]
[1]
  Population Apoptotic (%): 5%
  Population Fragmented Nuclei (%): 6%
  Population Healthy Nuclei (%): 84%
  Population Hoechst High Intensity Objects (%): 6%
  Population Membrane Permeable-Phenotype (%): 72%
  Population Mitochondria Different-Phenotype (%): 3%
  Population Mitotic Cells (%): 94%
  Population Normal (%): 93%
  Population Pyknosed Nuclei (%): 8%
  Population Tubulin-Different-Phenotype (%): 45%
  Total Cell Count: 197
[2]
  Population Apoptotic (%): 60%
  Population Fragmented Nuclei (%): 11%
  Population Hoechst High Intensity Objects (%): 8%
  Population Membrane Permeable-Phenotype (%): 24%
  Population Mitochondria Different-Phenotype (%): 32%
  Population Mitotic Cells (%): 40%
  Population Normal (%): 91%
  Population Pyknosed Nuclei (%): 4%
  Population Tubulin-Different-Phenotype (%): 69%
  Total Cell Count: 127
[3]
  Population Apoptotic (%): 0%
  Population Fragmented Nuclei (%): 3%
  Population Healthy Nuclei (%): 92%
  Population Hoechst High Intensity Objects (%): 3%
  Population Membrane Permeable-Phenotype (%): 31%
  Population Mitochondria Different-Phenotype (%): 7%
  Population Mitotic Cells (%): 100%
  Population Normal (%): 96%
  Population Pyknosed Nuclei (%): 4%
  Population Tubulin-Different-Phenotype (%): 15%
  Total Cell Count: 182
[4]
  Population Fragmented Nuclei (%): 14%
  Population Healthy Nuclei (%): 82%
  Population Hoechst High Intensity Objects (%): 10%
  Population Membrane Permeable-Phenotype (%): 10%
  Population Mitochondria Different-Phenotype (%): 17%
  Population Normal (%): 89%
  Population Pyknosed Nuclei (%): 2%
  Population Tubulin-Different-Phenotype (%): 18%
  Total Cell Count: 118
[5]
  Population Apoptotic (%): 46%
  Population Fragmented Nuclei (%): 9%
  Population Healthy Nuclei (%): 81%
  Population Hoechst High Intensity Objects (%): 5%
  Population Membrane Permeable-Phenotype (%): 65%
  Population Mitochondria Different-Phenotype (%): 5%
  Population Mitotic Cells (%): 53%
  Population Normal (%): 94%
  Population Pyknosed Nuclei (%): 9%
  Population Tubulin-Different-Phenotype (%): 39%
  Total Cell Count: 262
[6]
  Population Apoptotic (%): 75%
  Population Fragmented Nuclei (%): 14%
  Population Healthy Nuclei (%): 78%
  Population Membrane Permeable-Phenotype (%): 11%
  Population Mitochondria Different-Phenotype (%): 50%
  Population Mitotic Cells (%): 25%
  Population Pyknosed Nuclei (%): 7%
  Population Tubulin-Different-Phenotype (%): 58%
  Total Cell Count: 158
[7]
  Population Apoptotic (%): 40%
  Population Fragmented Nuclei (%): 5%
  Population Healthy Nuclei (%): 86%
  Population Hoechst High Intensity Objects (%): 2%
  Population Membrane Permeable-Phenotype (%): 15%
  Population Mitochondria Different-Phenotype (%): 10%
  Population Mitotic Cells (%): 59%
  Population Normal (%): 97%
  Population Pyknosed Nuclei (%): 8%
  Population Tubulin-Different-Phenotype (%): 14%
  Total Cell Count: 184
[8]
  Population Apoptotic (%): 50%
  Population Fragmented Nuclei (%): 6%
  Population Healthy Nuclei (%): 87%
  Population Hoechst High Intensity Objects (%): 9%
  Population Membrane Permeable-Phenotype (%): 18%
  Population Mitochondria Different-Phenotype (%): 24%
  Population Mitotic Cells (%): 50%
  Population Normal (%): 90%
  Population Pyknosed Nuclei (%): 5%
  Population Tubulin-Different-Phenotype (%): 22%
  Total Cell Count: 114

## C=C1/C(=C\C=C2/CCC[C@]3(C)[C@@H]([C@H](C)/C=C/[C@H](C)C(C)C)CC[C@@H]23)C[C@@H](O)C[C@@H]1O [DOXERCALCIFEROL]
[1]
  Population Apoptotic (%): 38%
  Population Fragmented Nuclei (%): 9%
  Population Healthy Nuclei (%): 82%
  Population Hoechst High Intensity Objects (%): 6%
  Population Membrane Permeable-Phenotype (%): 5%
  Population Mitochondria Different-Phenotype (%): 11%
  Population Mitotic Cells (%): 61%
  Population Normal (%): 93%
  Population Pyknosed Nuclei (%): 8%
  Population Tubulin-Different-Phenotype (%): 17%
  Total Cell Count: 2
[2]
  Population Apoptotic (%): 40%
  Population Fragmented Nuclei (%): 1%
  Population Healthy Nuclei (%): 90%
  Population Hoechst High Intensity Objects (%): 1%
  Population Mitochondria Different-Phenotype (%): 14%
  Population Mitotic Cells (%): 60%
  Population Normal (%): 98%
  Population Tubulin-Different-Phenotype (%): 9%
  Total Cell Count: 111
[3]
  Population Apoptotic (%): 36%
  Population Fragmented Nuclei (%): 20%
  Population Healthy Nuclei (%): 60%
  Population Hoechst High Intensity Objects (%): 9%
  Population Membrane Permeable-Phenotype (%): 8%
  Population Mitochondria Different-Phenotype (%): 17%
  Population Mitotic Cells (%): 63%
  Population Normal (%): 90%
  Population Pyknosed Nuclei (%): 19%
  Population Tubulin-Different-Phenotype (%): 8%
  Total Cell Count: 160
[4]
  Population Apoptotic (%): 0%
  Population Fragmented Nuclei (%): 27%
  Population Healthy Nuclei (%): 67%
  Population Hoechst High Intensity Objects (%): 6%
  Population Membrane Permeable-Phenotype (%): 2%
  Population Mitochondria Different-Phenotype (%): 21%
  Population Mitotic Cells (%): 100%
  Population Normal (%): 93%
  Population Pyknosed Nuclei (%): 5%
  Population Tubulin-Different-Phenotype (%): 13%
  Total Cell Count: 61
[5]
  Population Apoptotic (%): 7%
  Population Fragmented Nuclei (%): 8%
  Population Healthy Nuclei (%): 84%
  Population Hoechst High Intensity Objects (%): 2%
  Population Membrane Permeable-Phenotype (%): 3%
  Population Mitochondria Different-Phenotype (%): 8%
  Population Mitotic Cells (%): 92%
  Population Normal (%): 97%
  Population Pyknosed Nuclei (%): 6%
  Population Tubulin-Different-Phenotype (%): 9%
  Total Cell Count: 1
[6]
  Population Apoptotic (%): 42%
  Population Fragmented Nuclei (%): 5%
  Population Healthy Nuclei (%): 86%
  Population Hoechst High Intensity Objects (%): 4%
  Population Membrane Permeable-Phenotype (%): 4%
  Population Mitochondria Different-Phenotype (%): 7%
  Population Mitotic Cells (%): 57%
  Population Normal (%): 95%
  Population Pyknosed Nuclei (%): 8%
  Population Tubulin-Different-Phenotype (%): 14%
  Total Cell Count: 157
[7]
  Population Apoptotic (%): 56%
  Population Fragmented Nuclei (%): 43%
  Population Healthy Nuclei (%): 18%
  Population Hoechst High Intensity Objects (%): 23%
  Population Membrane Permeable-Phenotype (%): 11%
  Population Mitochondria Different-Phenotype (%): 26%
  Population Mitotic Cells (%): 43%
  Population Normal (%): 76%
  Population Pyknosed Nuclei (%): 37%
  Population Tubulin-Different-Phenotype (%): 7%
  Total Cell Count: 197
[8]
  Population Apoptotic (%): 33%
  Population Fragmented Nuclei (%): 25%
  Population Healthy Nuclei (%): 70%
  Population Hoechst High Intensity Objects (%): 3%
  Population Membrane Permeable-Phenotype (%): 1%
  Population Mitochondria Different-Phenotype (%): 16%
  Population Mitotic Cells (%): 66%
  Population Normal (%): 96%
  Population Pyknosed Nuclei (%): 4%
  Population Tubulin-Different-Phenotype (%): 13%
  Total Cell Count: 83
[9]
  Population Apoptotic (%): 21%
  Population Fragmented Nuclei (%): 4%
  Population Healthy Nuclei (%): 89%
  Population Hoechst High Intensity Objects (%): 2%
  Population Membrane Permeable-Phenotype (%): 2%
  Population Mitochondria Different-Phenotype (%): 13%
  Population Mitotic Cells (%): 78%
  Population Normal (%): 97%
  Population Pyknosed Nuclei (%): 6%
  Population Tubulin-Different-Phenotype (%): 10%
  Total Cell Count: 5
[10]
  Population Apoptotic (%): 42%
  Population Healthy Nuclei (%): 90%
  Population Hoechst High Intensity Objects (%): 1%
  Population Membrane Permeable-Phenotype (%): 0%
  Population Mitotic Cells (%): 57%
  Population Normal (%): 98%
  Population Pyknosed Nuclei (%): 5%
  Population Tubulin-Different-Phenotype (%): 11%
  Total Cell Count: 235
[11]
  Population Apoptotic (%): 47%
  Population Fragmented Nuclei (%): 53%
  Population Healthy Nuclei (%): 16%
  Population Hoechst High Intensity Objects (%): 18%
  Population Membrane Permeable-Phenotype (%): 25%
  Population Mitochondria Different-Phenotype (%): 29%
  Population Mitotic Cells (%): 52%
  Population Normal (%): 81%
  Population Pyknosed Nuclei (%): 30%
  Population Tubulin-Different-Phenotype (%): 25%
  Total Cell Count: 316
[12]
  Population Apoptotic (%): 22%
  Population Fragmented Nuclei (%): 12%
  Population Healthy Nuclei (%): 79%
  Population Hoechst High Intensity Objects (%): 3%
  Population Membrane Permeable-Phenotype (%): 2%
  Population Mitochondria Different-Phenotype (%): 22%
  Population Mitotic Cells (%): 77%
  Population Normal (%): 96%
  Population Pyknosed Nuclei (%): 8%
  Population Tubulin-Different-Phenotype (%): 28%
  Total Cell Count: 127
